According to ChEMBL document CHEMBL4808178 (J Med Chem, 2021):
pIC50: −log10 of the molar value. Active and inactive are the calls of the source. No cut-off for these calls is given here.

Legend:
T-24 = assay: Cytotoxicity against human T24 cells assessed as reduction in cell viability incubated for 72 hrs by MTT assay; type: functional, cell-based; details: T-24, 72 h
Method in brief: (§1)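 About 5 × 10³ cells/well, seeded overnight at 37 °C, 5% CO₂, in DMEM or RPMI-1640 with 10% FBS and antibiotics. DMSO-dissolved compounds diluted in medium, exposure 72 h.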

HCT-116 [1] = assay: Cytotoxicity against human HCT-116 cells assessed as reduction in cell viability incubated for 72 hrs by MTT assay; type: functional, cell-based; details: HCT-116, 72 h; method in brief: as §1
HT-29 = assay: Cytotoxicity against human HT-29 cells assessed as reduction in cell viability incubated for 72 hrs by MTT assay; type: functional, cell-based; details: HT-29, 72 h
MCF7 = assay: Cytotoxicity against human MCF7 cells assessed as reduction in cell viability incubated for 72 hrs by MTT assay; type: functional, cell-based; details: MCF7, 72 h; method in brief: as §1
PC-3 = assay: Cytotoxicity against human PC3 cells assessed as reduction in cell viability incubated for 72 hrs by MTT assay; type: functional, cell-based; details: PC-3, 72 h; method in brief: as §1
L02 = assay: Cytotoxicity against human L02 cells assessed as reduction in cell viability incubated for 72 hrs by MTT assay; type: cell-based; details: L02, 72 h; method in brief: as §1
[2] = biological target: Dual specificity protein kinase CLK2 (Homo sapiens, UniProt P49760); assay: Inhibition of human CLK2 incubated for 2 hrs
HCT-116 [3] = assay: Inhibition of cell stemness in human HCT116 cells assessed as morphological alterations at 5 uM after 10 days by microscopic analysis; type: functional, cell-based; details: time 10.0 day
Method in brief: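 Sorted ALDH⁺ HCT-116 cells, 800/well, in serum-free DMEM with B27 (1:50), EGF 20 ng/mL, β-FGF 10 ng/mL; co-incubated with compound (5 μM) or DMSO vehicle for 10 days; sphere number, diameter and morphology scored from microscopy images; mean ± SD, n = 3.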

HCT-116 [4] = assay: Inhibition of cell stemness in human HCT116 cells assessed as inhibition of CD44+/CD133+ expression at 20 uM after 24 hrs by flow cytometry analysis; type: functional
Method in brief: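 ALDH⁺ HCT-116 subpopulation sorted by flow cytometry; 2 × 10⁵ cells/well seeded overnight at 37 °C, 5% CO₂; treated 20 μM for 24 h (vehicle DMSO); stained with PE anti-CD133 and FITC anti-CD44 30 min; CD44⁺/CD133⁺ read by flow cytometry.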

Chain of Dual specificity protein kinase CLK2 (P49760 whole entry): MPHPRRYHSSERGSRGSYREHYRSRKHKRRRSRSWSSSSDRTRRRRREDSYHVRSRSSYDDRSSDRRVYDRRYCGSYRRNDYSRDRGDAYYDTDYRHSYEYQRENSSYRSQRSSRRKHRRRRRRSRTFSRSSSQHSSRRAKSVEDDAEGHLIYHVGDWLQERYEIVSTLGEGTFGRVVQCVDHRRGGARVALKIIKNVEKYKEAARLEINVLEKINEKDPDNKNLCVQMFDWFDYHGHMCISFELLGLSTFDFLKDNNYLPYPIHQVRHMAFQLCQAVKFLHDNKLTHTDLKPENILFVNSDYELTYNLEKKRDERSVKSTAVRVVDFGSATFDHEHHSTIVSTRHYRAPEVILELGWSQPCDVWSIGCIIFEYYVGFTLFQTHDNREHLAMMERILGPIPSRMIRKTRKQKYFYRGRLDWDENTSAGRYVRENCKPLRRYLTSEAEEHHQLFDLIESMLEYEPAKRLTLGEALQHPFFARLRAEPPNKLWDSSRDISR

SMILES: O=C(NO)c1ccc2c(c1)nc(Nc1cccc(Cl)c1)c1ccncc12
- pIC50 (T-24): 5.41
- pIC50 (HCT-116 [1]): 5.06
- pIC50 (HT-29): 5.00
- pIC50 (MCF7): 5.12
- pIC50 (PC-3): 4.82
- pIC50 (L02): 4.67

SMILES: O=C(O)CCNC(=O)c1ccc2c(c1)nc(Nc1cccc(Cl)c1)c1ccncc12
- pIC50 (T-24): 4.61
- pIC50 (HCT-116 [1]): 5.34
- pIC50 (HT-29): 4.70
- pIC50 (MCF7): 4.61
- pIC50 (PC-3): 4.79
- pIC50 (L02): 4.14

SMILES: O=C(NCCN1CCCC1)c1ccc2c(c1)nc(Nc1cccc(Cl)c1)c1ccncc12
- pIC50 (T-24): 5.49
- pIC50 (HCT-116 [1]): 5.06
- pIC50 (HT-29): 5.10
- pIC50 (MCF7): 5.07
- pIC50 (PC-3): 5.00
- pIC50 (L02): 4.79

SMILES: O=C(OCCF)c1ccc2c(c1)nc(Nc1cccc(Cl)c1)c1ccncc12
- pIC50 [2]: 8.97
- pIC50 (T-24): 5.23
- pIC50 (HCT-116 [1]): 5.37
- pIC50 (HT-29): 5.11
- pIC50 (MCF7): 5.22
- pIC50 (PC-3): 5.19
- pIC50 (L02): 4.24

SMILES: O=C(NCCBr)c1ccc2c(c1)nc(Nc1cccc(Cl)c1)c1ccncc12
- pIC50 [2]: 7.61
- pIC50 (T-24): 5.05
- pIC50 (HCT-116 [1]): 4.55
- pIC50 (HT-29): 5.10
- pIC50 (MCF7): 4.83
- pIC50 (PC-3): 5.06
- pIC50 (L02): 4.18

SMILES: O=C(O)CCCNC(=O)c1ccc2c(c1)nc(Nc1cccc(Cl)c1)c1ccncc12
- pIC50 (T-24): 4.67
- pIC50 (HCT-116 [1]): 4.61
- pIC50 (HT-29): 4.84
- pIC50 (MCF7): 4.71
- pIC50 (PC-3): 5.38
- pIC50 (L02): 4.49

SMILES: O=C(OCCc1ccccn1)c1ccc2c(c1)nc(Nc1cccc(Cl)c1)c1ccncc12
- pIC50 (T-24): 4.65
- pIC50 (HCT-116 [1]): 5.16
- pIC50 (HT-29): 5.02
- pIC50 (MCF7): 5.00
- pIC50 (PC-3): 4.96
- pIC50 (L02): 4.60

SMILES: CC(=O)c1cc2c(o1)C(=O)c1ccccc1C2=O [NAPABUCASIN]
- inhibition (HCT-116 [3]): Active
- inhibition at 20 µM (HCT-116 [4]): 89%

SMILES: O=C(OCCOCCOCCO)c1ccc2c(c1)nc(Nc1cccc(Cl)c1)c1ccncc12
- pIC50 (T-24): 4.85
- pIC50 (HCT-116 [1]): 5.01
- pIC50 (HT-29): 4.90
- pIC50 (MCF7): 4.87
- pIC50 (PC-3): 4.72
- pIC50 (L02): 4.51

SMILES: COC(=O)CCCNC(=O)c1ccc2c(c1)nc(Nc1cccc(Cl)c1)c1ccncc12
- pIC50 (T-24): 4.89
- pIC50 (HCT-116 [1]): 5.23
- pIC50 (HT-29): 4.69
- pIC50 (MCF7): 4.70
- pIC50 (PC-3): 5.31
- pIC50 (L02): 4.05

SMILES: C#CCNC(=O)c1ccc2c(c1)nc(Nc1cccc(Cl)c1)c1ccncc12
- pIC50 (T-24): 4.73
- pIC50 (HCT-116 [1]): 4.67
- pIC50 (HT-29): 4.78
- pIC50 (MCF7): 4.86
- pIC50 (PC-3): 5.12
- pIC50 (L02): 4.55

SMILES: O=C(OCCC(Cl)Cl)c1ccc2c(c1)nc(Nc1cccc(Cl)c1)c1ccncc12
- pIC50 (T-24): 4.69
- pIC50 (HCT-116 [1]): 4.68
- pIC50 (HT-29): 4.74
- pIC50 (MCF7): 4.85
- pIC50 (PC-3): 4.87
- pIC50 (L02): 4.66

SMILES: O=C(NCC(F)F)c1ccc2c(c1)nc(Nc1cccc(Cl)c1)c1ccncc12
- pIC50 (T-24): 4.74
- pIC50 (HCT-116 [1]): 4.78
- pIC50 (MCF7): 4.98
- pIC50 (PC-3): 5.21
- pIC50 (L02): 4.74

SMILES: O=C(OCC(F)F)c1ccc2c(c1)nc(Nc1cccc(Cl)c1)c1ccncc12
- pIC50 [2]: 8.81
- pIC50 (T-24): 4.64
- pIC50 (HCT-116 [1]): 5.12
- pIC50 (HT-29): 5.09
- pIC50 (MCF7): 5.01
- pIC50 (PC-3): 4.66
- pIC50 (L02): 4.08

SMILES: NCCCNC(=O)c1ccc2c(c1)nc(Nc1cccc(Cl)c1)c1ccncc12
- pIC50 (T-24): 4.43
- pIC50 (HCT-116 [1]): 4.80
- pIC50 (HT-29): 5.01
- pIC50 (MCF7): 4.71
- pIC50 (PC-3): 4.85
- pIC50 (L02): 4.07

SMILES: O=C(NCCN1CCOCC1)c1ccc2c(c1)nc(Nc1cccc(Cl)c1)c1ccncc12
- pIC50 [2]: 7.66
- pIC50 (T-24): 5.06
- pIC50 (HCT-116 [1]): 5.10
- pIC50 (HT-29): 4.87
- pIC50 (MCF7): 4.96
- pIC50 (PC-3): 5.48
- pIC50 (L02): 4.42

SMILES: O=C(NCCN1CCCCC1)c1ccc2c(c1)nc(Nc1cccc(Cl)c1)c1ccncc12
- pIC50 (T-24): 5.49
- pIC50 (HCT-116 [1]): 5.07
- pIC50 (HT-29): 4.86
- pIC50 (MCF7): 5.43
- pIC50 (PC-3): 5.22
- pIC50 (L02): 4.84

SMILES: NCCNC(=O)c1ccc2c(c1)nc(Nc1cccc(Cl)c1)c1ccncc12
- pIC50 [2]: 7.71
- pIC50 (T-24): 4.84
- pIC50 (HCT-116 [1]): 5.14
- pIC50 (HT-29): 4.94
- pIC50 (MCF7): 5.31
- pIC50 (PC-3): 5.26
- pIC50 (L02): 3.95

SMILES: O=C(OCCO)c1ccc2c(c1)nc(Nc1cccc(Cl)c1)c1ccncc12
- pIC50 [2]: 8.62
- pIC50 (T-24): 4.78
- pIC50 (HCT-116 [1]): 4.96
- pIC50 (HT-29): 4.96
- pIC50 (MCF7): 4.82
- pIC50 (PC-3): 5.04
- pIC50 (L02): 4.35

SMILES: CN(C)CCNC(=O)c1ccc2c(c1)nc(Nc1cccc(Cl)c1)c1ccncc12
- pIC50 (T-24): 5.23
- pIC50 (HCT-116 [1]): 4.89
- pIC50 (HT-29): 5.29
- pIC50 (MCF7): 5.22
- pIC50 (PC-3): 4.96
- pIC50 (L02): 4.76

SMILES: O=C(NCCCO)c1ccc2c(c1)nc(Nc1cccc(Cl)c1)c1ccncc12
- pIC50 (T-24): 4.73
- pIC50 (HCT-116 [1]): 4.86
- pIC50 (HT-29): 4.93
- pIC50 (MCF7): 5.11
- pIC50 (PC-3): 5.05
- pIC50 (L02): 4.13

SMILES: O=C(OCCI)c1ccc2c(c1)nc(Nc1cccc(Cl)c1)c1ccncc12
- pIC50 [2]: 8.77
- pIC50 (T-24): 4.76
- pIC50 (HCT-116 [1]): 4.75
- pIC50 (HT-29): 4.77
- pIC50 (MCF7): 4.97
- pIC50 (PC-3): 5.00
- pIC50 (L02): 4.36

SMILES: CS(=O)(=O)NC(=O)c1ccc2c(c1)nc(Nc1cccc(Cl)c1)c1ccncc12
- pIC50 (T-24): 4.63
- pIC50 (HCT-116 [1]): 4.88
- pIC50 (HT-29): 4.75
- pIC50 (MCF7): 4.92
- pIC50 (PC-3): 5.38
- pIC50 (L02): 4.55

SMILES: COC(=O)CCNC(=O)c1ccc2c(c1)nc(Nc1cccc(Cl)c1)c1ccncc12
- pIC50 [2]: 8.01
- pIC50 (T-24): 4.97
- pIC50 (HCT-116 [1]): 5.09
- pIC50 (HT-29): 5.45
- pIC50 (MCF7): 5.35
- pIC50 (PC-3): 5.00
- pIC50 (L02): < 3.70
